Results taken from PMC10436028 (RSC Advances, 2023).

How the values were obtained:
Assay type in all cases: cell-based
[1] = system: A-375 cell line; assay: MTT assay, melanoma A-375 cell line; details: Homo sapiens, A-375, 48 h, read-out: IC50 against A-375
Method in brief: (§1)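 Test compound dissolved in PBS with 0.5% DMSO and diluted in the same solvent. Cells were grown in DMEM with 10% FBS and 1% penicillin-streptomycin at 37 °C, 5% CO2. They were trypsinised, seeded and held 48 h, then given fresh medium. Exposure was 15.62–500 μM for 48 h. MTT (0.5 mg.mL−1) ran 4 h, formazan was dissolved in DMSO, and A570 read. Six vehicle wells per plate served as control. Viability was computed, in triplicate, as mean ± SD.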

[2] = system: MCF-7 cell line; assay: MTT assay, breast cancer MCF-7 cell line; details: Homo sapiens, MCF7, 48 h, read-out: IC50 against MCF-7
Method in brief: as §1

[3] = system: HEK-293 cell line; assay: MTT toxicity assay, normal cell line HEK-293; details: Homo sapiens, HEK293, 48 h, read-out: IC50 against HEK-293
Method in brief: as §1

IC50 [1] [µM]	IC50 [2] [µM]	SMILES	IC50 [3] [µM]
> 500	> 500	Cn1c(=O)c2c(nc(N3CCN(Cc4cn(CCCCN5C(=O)c6ccccc6S5(=O)=O)nn4)CC3)n2C)n(C)c1=O [Compound 12m, 8-(4-((1-(4-(1,1-Dioxido-3-oxobenzo[d]isothiazol-2(3H)-yl)butyl)-1H-1,2,3-triazol-4-yl)methyl)piperazin-1-yl)-1,3,7-trimethyl-3,7-dihydro-1H-purine-2,6-dione]	> 500
498 ± 2	306 ± 1.8	CCCCCCCn1cc(CN2CCN(c3nc4c(c(=O)n(C)c(=O)n4C)n3C)CC2)nn1 [Compound 12h, 8-(4-((1-Heptyl-1H-1,2,3-triazol-4-yl)methyl)piperazin-1-yl)-1,3,7-trimethyl-3,7-dihydro-1H-purine-2,6-dione]	> 500
> 500	> 500	CCOC(=O)CCCn1cc(CN2CCN(c3nc4c(c(=O)n(C)c(=O)n4C)n3C)CC2)nn1 [Compound 12g, Ethyl 4-(4-((4-(1,3,7-trimethyl-2,6-dioxo-2,3,6,7-tetrahydro-1H-purin-8-yl)piperazin-1-yl)methyl)-1H-1,2,3-triazol-1-yl)butanoate]	> 500
> 500	> 500	Cn1c(=O)c2c(nc(N3CCN(Cc4cn(CCCc5ccccc5)nn4)CC3)n2C)n(C)c1=O [Compound 12d, 1,3,7-Trimethyl-8-(4-((1-(3-phenylpropyl)-1H-1,2,3-triazol-4-yl)methyl)piperazin-1-yl)-3,7-dihydro-1H-purine-2,6-dione]	> 500
> 500	> 500	Cn1c(=O)c2c(nc(N3CCN(Cc4cn(Cc5ccccc5)nn4)CC3)n2C)n(C)c1=O [Compound 12a, 8-(4-((1-Benzyl-1H-1,2,3-triazol-4-yl)methyl)piperazin-1-yl)-1,3,7-trimethyl-3,7-dihydro-1H-purine-2,6-dione]	> 500
> 500	> 500	Cn1c(=O)c2c(nc(N3CCN(Cc4cn(C(c5ccccc5)c5ccccc5)nn4)CC3)n2C)n(C)c1=O [Compound 12c, 8-(4-((1-Benzhydryl-1H-1,2,3-triazol-4-yl)methyl)piperazin-1-yl)-1,3,7-trimethyl-3,7-dihydro-1H-purine-2,6-dione]	> 500
> 500	> 500	Cn1c(=O)c2c(nc(N3CCN(Cc4cn(CCCCCN5C(=O)c6ccccc6C5=O)nn4)CC3)n2C)n(C)c1=O [Compound 12l, 8-(4-((1-(5-(1,3-Dioxoisoindolin-2-yl)pentyl)-1H-1,2,3-triazol-4-yl)methyl)piperazin-1-yl)-1,3,7-trimethyl-3,7-dihydro-1H-purine-2,6-dione]	> 500
> 500	> 500	Cn1c(=O)c2c(nc(N3CCN(Cc4cn(CCCCCN5C(=O)c6ccccc6S5(=O)=O)nn4)CC3)n2C)n(C)c1=O [Compound 12o, 8-(4-((1-(5-(1,1-Dioxido-3-oxobenzo[d]isothiazol-2(3H)-yl)pentyl)-1H-1,2,3-triazol-4-yl)methyl)piperazin-1-yl)-1,3,7-trimethyl-3,7-dihydro-1H-purine-2,6-dione]	> 500

The remaining lines, values behind:

SMILES	IC50 [1] [µM]	IC50 [2] [µM]	IC50 [3] [µM]
CCCCCCn1cc(CN2CCN(c3nc4c(c(=O)n(C)c(=O)n4C)n3C)CC2)nn1 [Compound 12i, 8-(4-((1-Hexyl-1H-1,2,3-triazol-4-yl)methyl)piperazin-1-yl)-1,3,7-trimethyl-3,7-dihydro-1H-purine-2,6-dione]	371 ± 2.5	260 ± 2.2	371 ± 2.3
CCCCCCCCCCn1cc(CN2CCN(c3nc4c(c(=O)n(C)c(=O)n4C)n3C)CC2)nn1 [Compound 12k, 8-(4-((1-Decyl-1H-1,2,3-triazol-4-yl)methyl)piperazin-1-yl)-1,3,7-trimethyl-3,7-dihydro-1H-purine-2,6-dione]	367 ± 3.4	175 ± 3.2	> 500
Cn1c(=O)c2c(nc(N3CCN(Cc4cn(CCc5ccccc5)nn4)CC3)n2C)n(C)c1=O [Compound 12e, 1,3,7-Trimethyl-8-(4-((1-phenethyl-1H-1,2,3-triazol-4-yl)methyl)piperazin-1-yl)-3,7-dihydro-1H-purine-2,6-dione]	> 500	> 500	> 500
CCCCCCCCn1cc(CN2CCN(c3nc4c(c(=O)n(C)c(=O)n4C)n3C)CC2)nn1 [Compound 12j, 1,3,7-Trimethyl-8-(4-((1-octyl-1H-1,2,3-triazol-4-yl)methyl)piperazin-1-yl)-3,7-dihydro-1H-purine-2,6-dione]	323 ± 2.6	245 ± 2.3	418 ± 2.4
Cn1c(=O)c2c(nc(N3CCN(Cc4cn(CC(=O)OCc5ccccc5)nn4)CC3)n2C)n(C)c1=O [Compound 12b, Benzyl 2-(4-((4-(1,3,7-trimethyl-2,6-dioxo-2,3,6,7-tetrahydro-1H-purin-8-yl)piperazin-1-yl)methyl)-1H-1,2,3-triazol-1-yl)acetate]	> 500	> 500	> 500
Cc1ccc(Cn2cc(CN3CCN(c4nc5c(c(=O)n(C)c(=O)n5C)n4C)CC3)nn2)cc1 [Compound 12f, 1,3,7-Trimethyl-8-(4-((1-(4-methylbenzyl)-1H-1,2,3-triazol-4-yl)methyl)piperazin-1-yl)-3,7-dihydro-1H-purine-2,6-dione]	> 500	> 500	> 500
CN(Cc1cnc2nc(N)nc(N)c2n1)c1ccc(C(=O)N[C@@H](CCC(=O)O)C(=O)O)cc1 [MTX, methotrexate, reference compound]	418 ± 2	343 ± 3.6	199 ± 2.4
Cn1c(=O)c2c(nc(N3CCN(Cc4cn(CCCN5C(=O)c6ccccc6S5(=O)=O)nn4)CC3)n2C)n(C)c1=O [Compound 12n, 8-(4-((1-(3-(1,1-Dioxido-3-oxobenzo[d]isothiazol-2(3H)-yl)propyl)-1H-1,2,3-triazol-4-yl)methyl)piperazin-1-yl)-1,3,7-trimethyl-3,7-dihydro-1H-purine-2,6-dione]	> 500	> 500	> 500
